Test results reported in ChEMBL document CHEMBL4699498 (J Med Chem, 2020).
Calls of active or inactive are those of the source. No cut-off for these calls is given here.

Legend:
[1] = system: MDA-MB-436; experiment: Antiproliferative activity against human MDA-MB-436 cells assessed as cell growth inhibition incubated for 7 days by CCK-8 assay; format: functional, cell-based; settings: MDA-MB-436, 168 h
Summary of the method: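 Cells were sub-cultured at least twice and seeded for 24 h before dosing. Compounds came from 10 mM DMSO stocks, given as 10 points of 3-fold serial dilution starting at 10-20 μM. Incubation was about 7 days (Capan-1 13 days) at 37 °C, 5% CO2. Read-out was CCK-8 absorbance at 450 nm, as % growth versus DMSO wells (duplicate wells). IC50 was fitted by nonlinear regression; three independent experiments.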

[2] = target: T1, Protein cereblon/Poly [ADP-ribose] polymerase 1 (Homo sapiens, UniProt P09874+Q96SW2); experiment: Protac activity at CRBN/PARP1 in human PC-3 cells assessed as induction of PARP1 degradation at 30 nM incubated for 1 to 24 hrs by Western blot analysis; format: cell-based; settings: time hrs 1-24
[3] = target: T1, Protein cereblon/Poly [ADP-ribose] polymerase 1; experiment: Protac activity at CRBN/PARP1 in human SW-620 cells assessed as induction of PARP1 degradation at 30 nM incubated for 24 hrs in presence of 0.1 to 1 uM PARP1 inhibitor olaparib by Western blot analysis; format: cell-based
[4] = target: T1, Protein cereblon/Poly [ADP-ribose] polymerase 1; experiment: Protac activity at CRBN/PARP1 in human SW-620 cells assessed as induction of PARP1 degradation at 30 nM incubated for 24 hrs in presence of proteasome inhibitor MG132 by Western blot analysis; format: cell-based
[5] = target: T1, Protein cereblon/Poly [ADP-ribose] polymerase 1; experiment: Protac activity at CRBN/PARP1 in human SW-620 cells assessed as induction of PARP1 degradation at 30 nM incubated for 24 hrs in presence of NEDD8-activating E1 enzyme inhibitor MLN4924 by Western blot analysis; format: cell-based
[6] = system: SW-620; experiment: Potentiation of TMZ induced antitumor activity against SW-620 cells xenografted in Balb/c mouse assessed as tumor growth suppression at 10 mg/kg, po qd administered for 5 days; format: functional, organism-based; settings: time 5.0 day
Summary of the method: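 Male BALB/c nude mice carried SW620 xenografts (6×10^6 cells s.c.), randomized at ~150 mm³ (6 per group). TMZ 50 mg/kg was given orally once daily on days 0-4, 45 min after the partner drug. Partners were 5 or 10 mg/kg intraperitoneally or 10 mg/kg by oral gavage, daily for 5 days. Vehicle was 5% DMSO/20% PEG400/10% Cremophor EL/65% saline. Tumor volume and body weight were recorded 2-3 times weekly.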

T1 sequence (P09874 2-1014 limits assumed): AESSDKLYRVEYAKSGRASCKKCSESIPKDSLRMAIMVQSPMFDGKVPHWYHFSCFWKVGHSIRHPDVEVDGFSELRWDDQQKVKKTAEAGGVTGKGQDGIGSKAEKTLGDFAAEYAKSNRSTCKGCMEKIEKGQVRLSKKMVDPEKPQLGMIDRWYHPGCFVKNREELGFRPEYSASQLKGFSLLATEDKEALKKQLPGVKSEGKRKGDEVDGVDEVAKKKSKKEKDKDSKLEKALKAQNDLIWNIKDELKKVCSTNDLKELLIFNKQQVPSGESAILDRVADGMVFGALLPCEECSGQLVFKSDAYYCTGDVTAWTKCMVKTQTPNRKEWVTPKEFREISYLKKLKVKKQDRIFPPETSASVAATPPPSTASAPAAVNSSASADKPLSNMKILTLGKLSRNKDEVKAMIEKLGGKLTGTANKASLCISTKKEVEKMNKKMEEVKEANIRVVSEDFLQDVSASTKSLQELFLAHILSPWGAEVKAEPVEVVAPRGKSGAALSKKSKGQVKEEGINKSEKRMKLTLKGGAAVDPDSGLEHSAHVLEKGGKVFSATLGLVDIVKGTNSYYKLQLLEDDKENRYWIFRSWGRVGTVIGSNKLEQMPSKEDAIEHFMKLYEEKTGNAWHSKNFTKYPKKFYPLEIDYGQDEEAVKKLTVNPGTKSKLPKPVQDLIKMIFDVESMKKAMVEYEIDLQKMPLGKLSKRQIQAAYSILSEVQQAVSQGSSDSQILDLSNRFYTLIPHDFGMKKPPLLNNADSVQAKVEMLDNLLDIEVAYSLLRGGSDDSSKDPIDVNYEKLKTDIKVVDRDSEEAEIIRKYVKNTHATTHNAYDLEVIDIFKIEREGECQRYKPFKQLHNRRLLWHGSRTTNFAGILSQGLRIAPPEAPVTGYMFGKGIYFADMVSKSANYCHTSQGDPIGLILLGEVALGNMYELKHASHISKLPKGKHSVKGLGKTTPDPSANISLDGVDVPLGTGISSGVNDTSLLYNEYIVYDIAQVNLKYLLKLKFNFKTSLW
T1 sequence (Q96SW2 whole entry partner): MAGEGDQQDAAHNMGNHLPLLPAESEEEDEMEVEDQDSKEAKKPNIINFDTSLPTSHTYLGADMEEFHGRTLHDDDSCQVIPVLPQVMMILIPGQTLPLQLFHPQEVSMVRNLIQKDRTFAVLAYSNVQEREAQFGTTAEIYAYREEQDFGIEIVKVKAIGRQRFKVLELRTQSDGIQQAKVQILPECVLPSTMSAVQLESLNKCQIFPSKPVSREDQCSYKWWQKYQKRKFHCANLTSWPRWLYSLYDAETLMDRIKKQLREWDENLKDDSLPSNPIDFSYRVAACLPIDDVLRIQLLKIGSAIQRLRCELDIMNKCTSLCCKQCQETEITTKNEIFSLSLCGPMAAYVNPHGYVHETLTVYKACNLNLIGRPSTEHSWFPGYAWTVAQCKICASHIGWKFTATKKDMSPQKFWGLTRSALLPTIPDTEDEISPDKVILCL

SMILES: O=C(CCCCCCCCCCC(=O)N1CCN(C(=O)c2cc(Cc3n[nH]c(=O)c4ccccc34)ccc2F)CC1)NCCNc1cccc2c1C(=O)N(C1CCC(=O)NC1=O)C2=O (stereo unspecified)
- IC50 [1]: 19 nM
- Activity [2]: Active
- Activity [3]: inactive
- Activity [4]: inactive
- Activity [5]: inactive
- Activity [6]: Active
